ChEMBL document CHEMBL4346663, “N-Cinnamoylanthranilates as human TRPA1 modulators: Structure-activity relationships and channel binding sites” (Eur J Med Chem, 2019)
Active and inactive are the calls of the source. No cut-off for these calls is given here.

How the values were obtained:
[1] = target: T1, Transient receptor potential cation channel subfamily A member 1 (Homo sapiens, UniProt O75762); assay: Agonist activity at human TRPA1 expressed in HEK293 cells assessed as increase in calcium influx by Fluo-4-AM dye based fluorescence assay; type: cell-based
T1 sequence (O75762 whole entry): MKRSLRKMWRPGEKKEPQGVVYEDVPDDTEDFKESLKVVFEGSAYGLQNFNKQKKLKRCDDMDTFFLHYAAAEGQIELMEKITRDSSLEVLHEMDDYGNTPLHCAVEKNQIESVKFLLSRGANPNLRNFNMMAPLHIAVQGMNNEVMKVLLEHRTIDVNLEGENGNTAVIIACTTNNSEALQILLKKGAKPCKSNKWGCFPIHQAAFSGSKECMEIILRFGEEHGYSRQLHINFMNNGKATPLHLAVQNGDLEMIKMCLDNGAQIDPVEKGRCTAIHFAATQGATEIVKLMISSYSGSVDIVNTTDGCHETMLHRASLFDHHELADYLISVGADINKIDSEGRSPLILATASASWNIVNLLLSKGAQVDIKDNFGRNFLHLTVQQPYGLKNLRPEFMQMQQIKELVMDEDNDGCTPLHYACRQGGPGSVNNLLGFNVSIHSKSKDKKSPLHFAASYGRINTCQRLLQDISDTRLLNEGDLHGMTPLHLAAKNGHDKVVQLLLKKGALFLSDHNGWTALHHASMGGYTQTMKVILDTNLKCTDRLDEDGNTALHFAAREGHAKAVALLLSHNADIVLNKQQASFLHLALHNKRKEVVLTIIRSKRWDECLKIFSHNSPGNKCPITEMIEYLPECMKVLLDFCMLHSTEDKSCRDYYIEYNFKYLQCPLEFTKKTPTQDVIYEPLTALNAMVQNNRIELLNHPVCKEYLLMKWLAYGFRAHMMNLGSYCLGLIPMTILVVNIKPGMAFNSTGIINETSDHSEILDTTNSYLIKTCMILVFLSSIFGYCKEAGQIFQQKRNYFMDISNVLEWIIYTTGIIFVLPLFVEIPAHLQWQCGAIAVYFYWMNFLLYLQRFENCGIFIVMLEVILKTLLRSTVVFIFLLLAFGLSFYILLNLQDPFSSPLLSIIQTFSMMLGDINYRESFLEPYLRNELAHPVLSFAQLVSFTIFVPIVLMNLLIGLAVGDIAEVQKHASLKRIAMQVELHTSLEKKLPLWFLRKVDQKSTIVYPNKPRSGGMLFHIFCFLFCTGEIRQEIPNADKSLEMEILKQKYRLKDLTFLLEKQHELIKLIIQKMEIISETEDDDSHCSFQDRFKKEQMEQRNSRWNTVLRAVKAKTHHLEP
Outline: (§1)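 Stably transfected hTRPA1- or hTRPM8-HEK293 cells on poly-D-lysine plates for 48 h, loaded with Fluo-4AM (2 µM, 45 min, dark, room temperature), in isotonic HEPES buffer pH 7.4. FlexStation 240 s run: 20 s baseline, compound added, calcimycin added at 180 s. ΔRFU expressed as % calcimycin, DMSO-subtracted. Screening N = 3. Dose-response curves fitted for logEC50 (N = 3 in duplicate or triplicate).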

[2] = test system: Transient receptor potential cation channel subfamily A member 1 (Homo sapiens), O75762 [F909A]; assay: Agonist activity at human TRPA1 Phe909Ala mutant expressed in HEK293 cells assessed as Ca2+ influx […] fluorescence assay; type: cell-based
Chain of Transient receptor potential cation channel subfamily A member 1 (Homo sapiens), O75762 [F909A] (O75762 whole entry F909A): as the sequence (O75762 whole entry) above, with F909A counted along it
Outline: (§2)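 HEK293 cells stably expressing hTRPA1 point mutants (C621A, F909A or F944A), single-cell cloned under G418 selection. Cells plated on poly-D-lysine for 48 h, loaded with Fluo-4AM 2 µM for 45 min at room temperature. FlexStation read (ex 485/em 538 nm): 20 s baseline, compound added, calcimycin added at 180 s. Response expressed as % calcimycin from ΔRFU, vehicle-subtracted, and compared with wild-type hTRPA1 cells.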

[3] = target: Transient receptor potential cation channel subfamily A member 1 (Mus musculus, UniProt Q8BLA8); assay: Agonist activity at mouse TRPA1 expressed in CHO cells assessed as increase in calcium influx by patch clamp electrophysiology method; type: cell-based
Chain of Transient receptor potential cation channel subfamily A member 1 (Mus musculus, UniProt Q8BLA8) (Q8BLA8 whole entry): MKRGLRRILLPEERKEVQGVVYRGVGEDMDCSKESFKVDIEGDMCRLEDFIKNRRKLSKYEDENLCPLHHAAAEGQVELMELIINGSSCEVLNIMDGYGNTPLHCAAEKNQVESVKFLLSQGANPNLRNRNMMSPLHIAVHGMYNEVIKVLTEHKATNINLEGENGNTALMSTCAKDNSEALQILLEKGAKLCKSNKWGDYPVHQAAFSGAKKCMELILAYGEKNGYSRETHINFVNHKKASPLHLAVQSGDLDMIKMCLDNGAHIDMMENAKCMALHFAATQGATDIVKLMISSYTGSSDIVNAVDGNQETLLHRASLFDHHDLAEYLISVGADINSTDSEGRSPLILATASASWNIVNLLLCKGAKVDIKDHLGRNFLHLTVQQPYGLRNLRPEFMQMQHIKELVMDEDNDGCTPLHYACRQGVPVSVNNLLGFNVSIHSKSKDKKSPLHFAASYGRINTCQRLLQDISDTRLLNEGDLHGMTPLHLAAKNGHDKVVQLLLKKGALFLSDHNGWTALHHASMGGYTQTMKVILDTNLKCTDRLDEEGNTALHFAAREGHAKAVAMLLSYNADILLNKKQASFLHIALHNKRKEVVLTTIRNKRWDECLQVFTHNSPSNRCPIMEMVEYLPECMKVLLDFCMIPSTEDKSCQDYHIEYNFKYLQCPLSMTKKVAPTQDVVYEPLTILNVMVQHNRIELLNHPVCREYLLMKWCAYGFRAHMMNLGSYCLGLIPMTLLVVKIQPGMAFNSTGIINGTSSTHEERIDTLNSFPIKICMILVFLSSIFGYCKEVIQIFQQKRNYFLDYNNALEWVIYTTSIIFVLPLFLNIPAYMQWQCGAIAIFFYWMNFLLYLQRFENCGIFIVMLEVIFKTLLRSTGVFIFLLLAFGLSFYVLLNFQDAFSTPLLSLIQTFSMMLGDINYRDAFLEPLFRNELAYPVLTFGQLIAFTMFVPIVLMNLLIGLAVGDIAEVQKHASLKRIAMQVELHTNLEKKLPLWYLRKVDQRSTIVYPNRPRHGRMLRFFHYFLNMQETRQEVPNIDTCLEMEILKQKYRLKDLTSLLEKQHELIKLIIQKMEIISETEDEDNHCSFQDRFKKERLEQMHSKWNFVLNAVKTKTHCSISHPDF

[4] = target: T1, Transient receptor potential cation channel subfamily A member 1; assay: Reversible desensitizing activity at human TRPA1 expressed in HEK293 cells assessed as CA-induced increase in Ca2+ influx up to 30 uM pretreated with compound followed by drug wash-out and CA challenge by Fluo-4-AM dye based fluorescence assay; type: cell-based
Outline: (§3)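 hTRPA1-HEK293 cells loaded with Fluo-4AM were pre-incubated with compound, then washed and resuspended in fresh assay buffer. The response to cinnamaldehyde (30 µM) was then measured by FlexStation calcium fluorescence.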

[5] = target: T1, Transient receptor potential cation channel subfamily A member 1; assay: Agonist activity at human TRPA1 expressed in HEK293 cells assessed as increase in calcium influx at 30 uM by Fluo-4-AM dye based fluorescence assay relative to calcimycin; type: cell-based; outline: as §1
[6] = target: T2, Transient receptor potential cation channel subfamily M member 8 (Homo sapiens, UniProt Q7Z2W7); assay: Antagonist activity at human TRPM8 expressed in HEK293 cells assessed as increase in calcium influx at 100 uM incubated for 10 mins prior to WS5 challenge by Fluo-4-AM dye based fluorescence assay relative to WS5; type: cell-based; design: scale not given: the % may be the effect or the level left
Outline: (§4)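 hTRPM8-HEK293 cells loaded with Fluo-4AM (2 µM, 45 min). Test compound pre-incubated 10 min before WS5 standard agonist. FlexStation fluorescence at 485/538 nm. ΔRFU given as % of WS5 response after DMSO vehicle subtraction. N = 3. IC50 from dose-response curves.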
Target sequence in this assay (Q7Z2W7 whole entry, looked up): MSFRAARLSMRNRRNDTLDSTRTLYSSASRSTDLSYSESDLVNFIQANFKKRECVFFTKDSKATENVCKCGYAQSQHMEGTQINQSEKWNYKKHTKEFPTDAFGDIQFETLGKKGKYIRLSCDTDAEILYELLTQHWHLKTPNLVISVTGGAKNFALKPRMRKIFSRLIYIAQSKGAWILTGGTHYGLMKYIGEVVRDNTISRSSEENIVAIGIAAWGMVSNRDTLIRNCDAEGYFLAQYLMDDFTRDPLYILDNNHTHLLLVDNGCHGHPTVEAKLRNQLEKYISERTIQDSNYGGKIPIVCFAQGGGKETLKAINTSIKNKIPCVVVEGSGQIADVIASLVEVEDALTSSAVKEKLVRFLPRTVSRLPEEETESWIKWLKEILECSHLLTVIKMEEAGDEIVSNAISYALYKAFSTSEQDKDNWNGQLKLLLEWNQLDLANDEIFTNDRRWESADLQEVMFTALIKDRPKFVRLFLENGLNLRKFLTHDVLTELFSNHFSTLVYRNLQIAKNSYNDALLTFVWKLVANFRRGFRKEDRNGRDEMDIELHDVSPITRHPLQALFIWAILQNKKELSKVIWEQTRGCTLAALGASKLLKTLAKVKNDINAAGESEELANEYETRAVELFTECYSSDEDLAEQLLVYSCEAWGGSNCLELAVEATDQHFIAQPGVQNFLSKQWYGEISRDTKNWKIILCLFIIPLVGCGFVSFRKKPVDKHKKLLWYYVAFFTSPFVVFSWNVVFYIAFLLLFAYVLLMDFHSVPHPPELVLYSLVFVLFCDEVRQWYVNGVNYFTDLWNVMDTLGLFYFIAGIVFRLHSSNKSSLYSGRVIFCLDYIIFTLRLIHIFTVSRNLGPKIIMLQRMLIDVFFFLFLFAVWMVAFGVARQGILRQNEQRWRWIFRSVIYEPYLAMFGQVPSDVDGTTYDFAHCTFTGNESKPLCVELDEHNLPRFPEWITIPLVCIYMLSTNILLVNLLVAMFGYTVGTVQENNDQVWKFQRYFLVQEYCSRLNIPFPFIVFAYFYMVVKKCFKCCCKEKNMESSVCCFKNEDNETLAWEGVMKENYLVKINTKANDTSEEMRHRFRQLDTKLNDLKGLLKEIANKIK

[7] = Dissociation constant, pKa of the compound at pH 7.4; type: physicochemical
[8] = target: T1, Transient receptor potential cation channel subfamily A member 1; assay: Antagonist activity at human TRPA1 expressed in HEK293 cells assessed as inhibition of CA-induced increase in calcium influx incubated for 10 mins prior to CA addition by Fluo-4-AM dye based fluorescence assayy; type: cell-based
[9] = target: T1, Transient receptor potential cation channel subfamily A member 1; assay: Antagonist activity at human TRPA1 expressed in HEK293 cells assessed as increase in calcium influx at 100 uM incubated for 10 mins prior to CA addition by Fluo-4-AM dye based fluorescence assay relative to CA; type: cell-based; design: scale not given: the % may be the effect or the level left
Outline: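 hTRPA1-HEK293 cells loaded with Fluo-4AM (2 µM). Compound pre-incubated 10 min, then cinnamaldehyde standard agonist added. FlexStation read, ex 485/em 538 nm. ΔRFU normalized to the CA response set at 100 % after DMSO vehicle subtraction. N = 3. logIC50 taken from dose-response fits.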

[10] = target: T2, Transient receptor potential cation channel subfamily M member 8; assay: Agonist activity at human TRPM8 expressed in HEK293 cells assessed as increase in calcium influx at 100 uM by Fluo-4-AM dye based fluorescence assay relative to calcimycin; type: cell-based; outline: as §1
Target sequence in this assay (Q7Z2W7 whole entry, looked up): as above

[11] = target: T2, Transient receptor potential cation channel subfamily M member 8; assay: Agonist activity at human TRPM8 expressed in HEK293 cells assessed as increase in calcium influx at 30 uM by Fluo-4-AM dye based fluorescence assay relative to calcimycin; type: cell-based; outline: as §1
Target sequence in this assay (Q7Z2W7 whole entry, looked up): as above

[12] = target: T1, Transient receptor potential cation channel subfamily A member 1; assay: Modulating activity at human TRPA1 expressed in HEK293 cells assessed as desensitization of CA-induced increase in Ca2+ influx at 10 uM measured within 10 mins by Fluo-4-AM dye based fluorescence assay; type: cell-based
Outline: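 hTRPA1-HEK293 cells with Fluo-4AM. Real-time fluorescence recorded for 10 min after compound addition (10 µM), followed by challenge with cinnamaldehyde (30 µM) to assess desensitization of the agonist response.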

[13] = target: T1, Transient receptor potential cation channel subfamily A member 1; assay: Irreversible desensitizing activity at human TRPA1 expressed in HEK293 cells assessed as CA-induced increase in Ca2+ influx at >30 uM pretreated with compound followed by drug wash-out and CA challenge by Fluo-4-AM dye based fluorescence assay; type: cell-based; outline: as §3
Cavia porcellus [14] = species: Cavia porcellus; assay: Agonist activity at TRPA1 in Dunkin-Hartley guinea pig vagus nerve assessed as activation of vagus nerve by measuring depolarization at 100 uM […]
Outline: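 Isolated vagus nerves from male Dunkin-Hartley guinea pigs (300-400 g, eight animals). Compound DMSO stocks diluted 1000× in Krebs-Henseleit buffer. Viability checked with capsaicin (1 µM) at the start and acrolein (300 µM) at the end. Single non-cumulative concentrations applied for 2 min each, with KH wash to baseline between them. DMSO vehicle run alike. Depolarization recorded in mV.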

[15] = target: T1, Transient receptor potential cation channel subfamily A member 1; assay: Reversible desensitizing activity at human TRPA1 expressed in HEK293 cells assessed as CA-induced increase in Ca2+ influx upto 10 uM pretreated with compound followed by drug wash-out and CA challenge by Fluo-4-AM dye based fluorescence assay; type: cell-based; outline: as §3
[16] = target: T2, Transient receptor potential cation channel subfamily M member 8; assay: Antagonist activity at human TRPM8 expressed in HEK293 cells assessed as inhibition in WS5-induced increase in calcium influx incubated for 10 mins prior to WS5 challenge by Fluo-4-AM dye based fluorescence assay; type: cell-based; outline: as §4
Target sequence in this assay (Q7Z2W7 whole entry): as the sequence (Q7Z2W7 whole entry, looked up) above

[17] = test system: Transient receptor potential cation channel subfamily A member 1 (Homo sapiens), O75762 [F944A]; assay: Agonist activity at human TRPA1 Phe944Ala mutant expressed in HEK293 cells assessed as Ca2+ influx at 10 uM by fluorescence assay; type: cell-based; outline: as §2
Chain of Transient receptor potential cation channel subfamily A member 1 (Homo sapiens), O75762 [F944A] (O75762 whole entry F944A): as the sequence (O75762 whole entry) above, with F944A counted along it

[18] = test system: Transient receptor potential cation channel subfamily A member 1 (Homo sapiens), O75762 [F909A]; assay: Agonist activity at human TRPA1 Phe909Ala mutant expressed in HEK293 cells assessed as Ca2+ influx at 10 uM by fluorescence assay; type: cell-based; outline: as §2
[19] = target: T1, Transient receptor potential cation channel subfamily A member 1; assay: Agonist activity at human TRPA1 in WI38 cells assessed as increase in calcium influx by Fluo-4-AM dye based fluorescence assay; type: cell-based
[20] = test system: Transient receptor potential cation channel subfamily A member 1 (Homo sapiens), O75762 [F909A]; assay: Antagonist activity at human TRPA1 Phe909Ala mutant expressed in HEK293 cells assessed as Ca2+ influx at 100 uM by fluorescence assay; type: cell-based
Outline: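 hTRPA1 F909A or F944A mutant HEK293 stable clones, loaded with Fluo-4AM (2 µM, 45 min, room temperature). Compound pre-incubated 10 min before the standard agonist was added. FlexStation fluorescence (485/538 nm). ΔRFU normalized to the standard agonist response set at 100 %, after DMSO vehicle subtraction.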

Cavia porcellus [21] = species: Cavia porcellus; assay: Antagonist activity at TRPA1 in Dunkin-Hartley guinea pig vagus nerve assessed as inhibition of ACR-stimulated vagus nerve by measuring depolarization at 100 uM incubated for 10 mins followed by ACR stimulation for 140 secs […]
Outline: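 Guinea pig vagus nerve (male Dunkin-Hartley) in Krebs-Henseleit buffer; compound from DMSO stock diluted 1000×. Two control acrolein (300 µM, 2 min) responses, each washed to baseline. Then 10 min compound pretreatment and re-stimulation with acrolein 300 µM for 2 min 20 s. After washout, a recovery acrolein response was taken. Depolarization recorded in mV.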

[22] = test system: Transient receptor potential cation channel subfamily A member 1 (Homo sapiens), O75762 [F909A]; assay: Agonist activity at human TRPA1 Phe909Ala mutant expressed in HEK293 cells assessed as Ca2+ influx at 30 uM by fluorescence assay; type: cell-based; outline: as §2
[23] = test system: Transient receptor potential cation channel subfamily A member 1 (Homo sapiens), O75762 [F944A]; assay: Agonist activity at human TRPA1 Phe944Ala mutant expressed in HEK293 cells assessed as Ca2+ influx at 30 uM by fluorescence assay; type: cell-based; outline: as §2

Row | Structure (SMILES) | EC50 ([1]; read-out: EC50) | Activity [5] | Activity [6] | pKa [7] | IC50 [8] | Activity [9] | Activity [10] | Activity [11] | Activity [12] | Activity [13] | further results
1 | CN1CCC[C@H]1c1cccnc1 [NICOTINE] | 2 µM |  |  |  |  |  |  |  |  |  | Activity [2]: Active; EC50 [3]: 10 µM
2 | O=C(/C=C/c1ccc(F)cc1)Nc1ccccc1C(=O)O | 30 µM | 37% | 61% | 3.4 | 26 µM | 13% | inactive | inactive | Active | Active | Activity [4]: Active
3 | O=C(/C=C/c1ccc(Cl)cc1)Nc1ccccc1C(=O)O | 10 µM | 62% | 40% | 3.4 | 4 µM | 7% | inactive | inactive | Active | Active | Activity (Cavia porcellus [14]): Active; Activity [15]: Active
4 | O=C(/C=C/c1ccc(Br)cc1)Nc1ccccc1C(=O)O | 12 µM | 60% | 35% | 3.4 | 9 µM | 6% | inactive | inactive | Active | Active | IC50 [16]: 59 µM; Activity [15]: Active
5 | O=C(O)c1ccccc1Nc1cccc(C(F)(F)F)c1 [FLUFENAMIC ACID] | 7 to 57 µM |  |  |  |  |  |  |  |  |  | EC50 ([1]; read-out: pEC50 (converted)): 6.92 µM; Activity [17]: inactive; Activity [18]: Active; EC50 [19]: 24 µM
6 | CC(C)c1ccc(NC(=O)Cn2cnc3c2c(=O)n(C)c(=O)n3C)cc1 |  |  |  |  | 18 µM |  |  |  |  |  | Activity [20]: Active
7 | O=C(/C=C/c1ccc(C(F)(F)F)cc1)Nc1ccccc1C(=O)O | 27 µM | 51% | 17% | 3.4 |  | 28% | inactive | inactive |  |  | inhibition (Cavia porcellus [21]): inactive; Activity [17]: inactive; Activity [22]: Active; IC50 [16]: 34 µM; Activity (Cavia porcellus [14]): Active; Activity [18]: Active; Activity [23]: Active
